Results reported in ChEMBL document CHEMBL2417508, “Synthesis and evaluation of a 125I-labeled iminodihydroquinoline-derived tracer for imaging of voltage-gated sodium channels” (Bioorg Med Chem Lett, 2013).

Columns and labels:
[1] = Binding affinity to voltage-gated sodium channel in rat brain synaptosomal membranes; type: cell membranes
[2] = molecular target: Sodium channel protein type 2 subunit alpha (Rattus norvegicus, UniProt P04775); assay: Inhibition of rat brain voltage-gated sodium channel subunit alpha Nav1.2-mediated current expressed in CHO cells; type: cell-based
Sodium channel protein type 2 subunit alpha, sequence (P04775 whole entry): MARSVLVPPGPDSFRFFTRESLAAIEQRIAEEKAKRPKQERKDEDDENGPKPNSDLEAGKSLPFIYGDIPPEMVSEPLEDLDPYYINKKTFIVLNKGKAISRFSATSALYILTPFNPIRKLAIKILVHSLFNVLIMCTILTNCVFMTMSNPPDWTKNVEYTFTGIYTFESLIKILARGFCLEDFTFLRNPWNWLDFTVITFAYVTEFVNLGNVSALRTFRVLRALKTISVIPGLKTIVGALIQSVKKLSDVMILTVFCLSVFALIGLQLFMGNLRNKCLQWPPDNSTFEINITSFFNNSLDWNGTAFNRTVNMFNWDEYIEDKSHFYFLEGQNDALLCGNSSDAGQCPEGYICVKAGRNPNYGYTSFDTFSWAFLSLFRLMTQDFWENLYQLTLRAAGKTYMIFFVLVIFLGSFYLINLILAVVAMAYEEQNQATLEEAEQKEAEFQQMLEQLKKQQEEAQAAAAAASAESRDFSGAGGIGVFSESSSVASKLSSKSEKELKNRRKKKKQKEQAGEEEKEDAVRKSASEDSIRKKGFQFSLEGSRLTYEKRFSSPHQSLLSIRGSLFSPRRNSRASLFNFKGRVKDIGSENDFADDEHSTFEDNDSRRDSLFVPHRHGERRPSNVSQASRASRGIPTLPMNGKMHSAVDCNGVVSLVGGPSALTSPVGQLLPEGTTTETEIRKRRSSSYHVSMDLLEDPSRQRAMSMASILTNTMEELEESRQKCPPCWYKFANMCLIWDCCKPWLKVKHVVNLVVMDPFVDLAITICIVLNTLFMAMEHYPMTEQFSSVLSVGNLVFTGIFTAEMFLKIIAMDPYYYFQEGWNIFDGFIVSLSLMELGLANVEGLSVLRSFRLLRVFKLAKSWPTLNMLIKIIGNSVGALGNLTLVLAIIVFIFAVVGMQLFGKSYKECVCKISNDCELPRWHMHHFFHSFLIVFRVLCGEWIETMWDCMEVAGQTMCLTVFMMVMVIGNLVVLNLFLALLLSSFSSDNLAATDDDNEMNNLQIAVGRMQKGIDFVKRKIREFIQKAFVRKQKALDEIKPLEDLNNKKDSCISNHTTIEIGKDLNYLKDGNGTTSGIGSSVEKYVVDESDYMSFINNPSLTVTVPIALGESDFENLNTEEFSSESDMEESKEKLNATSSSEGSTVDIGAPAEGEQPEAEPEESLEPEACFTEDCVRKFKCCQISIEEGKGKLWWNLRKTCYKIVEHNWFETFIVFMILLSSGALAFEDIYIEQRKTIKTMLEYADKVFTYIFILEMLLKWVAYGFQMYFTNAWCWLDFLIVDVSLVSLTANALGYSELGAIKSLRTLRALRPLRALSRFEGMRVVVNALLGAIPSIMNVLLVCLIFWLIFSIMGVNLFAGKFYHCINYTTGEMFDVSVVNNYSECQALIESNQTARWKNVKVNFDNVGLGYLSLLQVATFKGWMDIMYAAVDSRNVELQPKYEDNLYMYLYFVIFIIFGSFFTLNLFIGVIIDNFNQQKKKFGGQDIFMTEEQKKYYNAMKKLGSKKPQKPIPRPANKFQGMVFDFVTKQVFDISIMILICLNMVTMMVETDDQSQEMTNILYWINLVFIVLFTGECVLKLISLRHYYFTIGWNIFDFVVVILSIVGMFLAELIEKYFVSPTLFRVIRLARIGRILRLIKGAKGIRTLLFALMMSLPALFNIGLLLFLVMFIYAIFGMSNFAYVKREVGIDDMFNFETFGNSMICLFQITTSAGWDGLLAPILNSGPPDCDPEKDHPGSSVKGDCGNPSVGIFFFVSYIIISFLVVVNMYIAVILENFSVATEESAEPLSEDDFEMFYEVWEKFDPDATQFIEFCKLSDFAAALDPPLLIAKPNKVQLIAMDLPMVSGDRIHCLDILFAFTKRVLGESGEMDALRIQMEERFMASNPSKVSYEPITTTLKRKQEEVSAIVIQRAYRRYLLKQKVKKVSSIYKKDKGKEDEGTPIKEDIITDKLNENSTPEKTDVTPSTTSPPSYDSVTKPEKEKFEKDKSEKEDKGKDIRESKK

[3] = Inhibition of voltage-gated sodium channel in rat brain homogenate; type: tissue-based
Procedure, shortened: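 Radioligand displacement of [3H]batrachotoxin binding was measured in rat brain homogenates, and IC50 was derived.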

Rattus norvegicus = species: Rattus norvegicus; assay: Binding affinity to voltage-gated sodium channel in rat brain synaptosomal membranes relative to control; type: cell membranes

Kd [1]: 2.2 nM | IC50 [2]: 9 nM | IC50 [3]: 8.1 nM | Bmax (Rattus norvegicus): 5.4 pmol/mg
Structure (SMILES): CCCCC/N=c1\ccn(Cc2ccccc2)c2cc(Cl)ccc12
